Values joined by “and” are separate entries in the source; they are usually repeats but may differ in a detail not shown here. Equal values may be shown once. Read-outs that look alike come from different tables or passages of the source. Marks after values point to notes of the source that are not given here.
Experiments:
[1] = phase II, cited from earlier work
CYP3A4/5 = details: cited from earlier work
[2] = Plasma pseudopharmacokinetics of total radioactivity; assay type: in vivo, human
Summary of the method: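 Same dosing, with separate, simultaneous plasma samples taken to 168 h. Total radioactivity was measured by AMS after combustion with CuO at 900°C and graphitisation at 500–550°C. Natural 14C background was subtracted, and values were converted to equivalents via carbon content and specific activity. Quantitation limit was <4 DPM/ml. Non-compartmental pseudo-parameters were derived, and AUClast ratio = parent AUClast / TRA AUClast. Outliers were assessed by Dixon's Q test.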

[3] = Plasma pharmacokinetics of unchanged ixabepilone; assay type: in vivo, human
Summary of the method: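 Eight advanced-cancer patients received a single 3 h IV infusion of 70 mg, 80 nCi [14C]-labelled test compound in Cremophor EL:ethanol diluted in Lactated Ringer's, with oral H1/H2 premedication. Blood was drawn 0–168 h and plasma was stored below −20°C. Parent was measured by isocratic LC-ESI-MS/MS (standard curve 2–500 ng/ml). Non-compartmental analysis gave AUCinf, CL=dose/AUCinf, and infusion-corrected Vss.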

[4] = phase I dose escalation study, 11 patients, 40 mg/m^2; cited from earlier work
[5] = Stability of [14C]-labelled ixabepilone; assay type: physicochemical
[6] = Urinary and faecal recovery; assay type: in vivo, human; details: for Radioactivity U/F ratio (urinary recovery relative to faecal recovery) / Recovery of ixabepilone in urine: 0–168 h; for Recovery of ixabepilone in urine: unchanged ixabepilone
[7] = literature value, no reference given, cited from earlier work
[8] = inter-patient variability, flat 70 mg dose, this study
[9] = plasma, individual patients 1-8, 3 h iv infusion 70 mg

With `C/C(=C\c1csc(C)n1)[C@@H]1C[C@@H]2O[C@]2(C)CCC[C@H](C)[C@H](O)[C@@H](C)C(=O)C(C)(C)[C@@H](O)CC(=O)N1` [ixabepilone, 15-desoxy-15-aza-epothilone B] as the compound, how does the Response rate ([1]; hormone-refractory metastatic prostate cancer) read?
Its Response rate is 33%.

What about the Response rate ([1]; metastatic breast cancer, 6 to 40 mg/m^2 iv over 1 to 3 h) of the same compound?
The Response rate was 12–44%.

And the Response rate ([1]; metastatic renal cell carcinoma)?
The Response rate was 14%.

And the Response rate ([1]; non-small cell lung cancer)?
Its Response rate is 14%.

What about the CYP3A4/5 substrate (CYP3A4/5) of the same compound?
The CYP3A4/5 substrate was “CYP3A4/5 substrate”.

What about the “Initial distribution phase, duration” value ([2]; TRA in plasma) of the same compound?
The value was “approximately 10 h”.

What about the “AUClast ratio (AUClast ixabepilone / AUClast TRA)” value ([2]; plasma, individual patients 1-8, patient 1 outlier) of the same compound?
The value was 0.26 and 0.06 and 1.62^b and 0.25 and 0.19 and 0.12 and 0.18.

And the “Time to maximum plasma concentration” value ([3]; 3 h infusion, in words)?
Its value is “around the end of infusion”.

What about the clearance ([3]; human, plasma, intravenous, 70 mg, Ixabepilone Cl, mean of 8 patients) of the same compound?
The clearance was 422 mL/min.

And the Vd ([3]; human, plasma, intravenous, 70 mg, Ixabepilone Vss, plasma, mean of 8 patients)?
Its Vd is 1150 L.

What about the Half-life ([3]; human, plasma, intravenous, 70 mg, Ixabepilone t1/2, plasma, mean of 8 patients) of the same compound?
Its Half-life is > 50 h.

And the “Coefficient of variation for AUCinf of ixabepilone” value [3, 8]?
Its value is 24%.

What about the “Coefficient of variation for Cl of ixabepilone” value [3, 8] of the same compound?
Its value is 21%.

And the “Ixabepilone AUCinf” value [3, 9]?
The value was 2220 ng·h/mL and 3350 ng·h/mL and 2970 ng·h/mL and 2990 ng·h/mL and 4320 ng·h/mL and 2520 ng·h/mL and 2290 ng·h/mL.

What about the “Ixabepilone AUClast” value [3, 9] of the same compound?
The value was 1930 ng·h/mL and 3060 ng·h/mL and 2750 ng·h/mL and 2830 ng·h/mL and 3820 ng·h/mL and 2420 ng·h/mL and 2170 ng·h/mL.

What about the “Ixabepilone Cl” value [3, 9] of the same compound?
The value was 31.6 L/h and 20.9 L/h and 23.6 L/h and 23.4 L/h and 16.2 L/h and 27.8 L/h and 30.5 L/h.

What about the “Ixabepilone Vss” value [3, 9] of the same compound?
The value was 1520 L and 1635 L and 1275 L and 1174 L and 929 L and 1027 L and 756 L and 912 L.

And the “Ixabepilone t1/2” value [3, 9]?
The value was 71.5 h and 47.2 h and 51.7 h and 53.0 h and 67.4 h and 23.5 h and 36.7 h.

And the “Initial distribution phase, duration” value ([3]; unchanged ixabepilone in plasma)?
The value was “approximately 10 h”.

What about the “Coefficient of variation for AUCinf of ixabepilone” value [4] of the same compound?
The value was 46%.

What about the “Coefficient of variation for Cl of ixabepilone” value [4] of the same compound?
Its value is 38%.

What about the “Stability of labelled drug (autoradiolysis)” value (“Stability of labelled drug” for short) ([5]; conventional [14C]-levels (100 μCi in a typical human radio-tracer study)) of the same compound?
The value was “very unstable”.

And the “Stability of labelled drug” value ([5]; specific activity of 1.5 μCi/mg)?
The value was “unstable”.

What about the “Stability of labelled drug” value ([5]; specific activity of less than 10 nCi/mg) of the same compound?
The value was “stable”.

What about the “Radioactivity U/F ratio (urinary recovery relative to faecal recovery)” value ([6]; individual patients 1-8) of the same compound?
The value was 0.48 and 0.29 and 3.05 and 0.24 and 0.31 and 0.39 and 1.97 and 0.30.

What about the “Radioactivity U/F ratio (urinary recovery relative to faecal recovery)” value ([6]; mean, patients 4 and 8 not included) of the same compound?
The value was 0.33^b.

What about the “Recovery of ixabepilone in urine” value ([6]; individual patients 1-8) of the same compound?
The value was 4.0 % of dose and 6.12 % of dose and 6.03 % of dose and 4.02 % of dose and 5.07 % of dose and 4.66 % of dose and 7.76 % of dose and 3.32 % of dose and 5.46 % of dose.

And the “Recovery of ixabepilone in urine” value ([6]; mean of 8 patients)?
The value was 5.30 % of dose.

What about the “Urinary radioactivity excreted in the first 24 h” value ([6]; first 24 h) of the same compound?
The value was 17 % of dose.

And the “Ixabepilone Clrenal” value ([6]; individual patients 1-8)?
The value was 1.98 L/h and 1.87 L/h and 1.46 L/h and 1.16 L/h and 1.19 L/h and 1.92 L/h and 0.61 L/h and 1.58 L/h.

And the “Share of total urinary ixabepilone excreted in the first 24 h” value ([6]; of total urinary ixabepilone)?
Its value is 76%.

What about the “Share of total urinary radioactivity excreted in the first 24 h” value ([6]; of total urinary radioactivity) of the same compound?
Its value is 65%.

With `CC[C@]1(O)C[C@H]2CN(CCc3c([nH]c4ccccc34)[C@@](C(=O)OC)(c3cc4c(cc3OC)N(C=O)[C@H]3[C@@](O)(C(=O)OC)[C@H](OC(C)=O)[C@]5(CC)C=CCN6CC[C@]43[C@@H]65)C2)C1` [vincristine] as the compound, how does the Half-life ([7]; in words) read?
Its Half-life is “several days”.

For `CC[C@]1(O)C[C@@H]2CN(CCc3c([nH]c4ccccc34)[C@@](C(=O)OC)(c3cc4c(cc3OC)N(C)[C@H]3[C@@](O)(C(N)=O)[C@H](O)[C@]5(CC)C=CCN6CC[C@]43[C@@H]65)C2)C1` [vindesine], which Half-life [7] is on record?
Its Half-life is 12 to 42 h.

Source: PMC1915607 (Investigational New Drugs, 2007)
